# ChEMBL document CHEMBL4219100, “Discovery of selective EGFR modulator to inhibit L858R/T790M double mutants bearing a N-9-Diphenyl-9H-purin-2-amine scaffold” (Bioorg Med Chem, 2018)
# System: HT-29
# Assay: Cytotoxicity against human HT-29 cells after 72 hrs by MTT assay
# Type: cell-based
# Conditions: HT-29, 72 h
# Procedure, shortened: (§1)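 Cells grown in MEM with 10% FBS; about 4×10^3 cells per well seeded and held 24 h at 37°C in 5% CO₂. Compounds then added and culture continued 72 h. MTT added ([…]) for 4 h at 37°C. Formazan dissolved in DMSO and absorbance read at 492 nm against 630 nm reference. Each compound tested three times per line; IC50 is the mean of at least three determinations.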
row,Structure (SMILES),IC50 [µM]
1,C=CC(=O)Nc1cc(Nc2ncc3ncn(-c4ccc(C(C)C)cc4)c3n2)c(OC)cc1N1CCN(C)CC1,7.69
2,C=CC(=O)Nc1cc(Nc2ncc3[nH]c(=O)n(-c4ccc(C(C)C)cc4)c3n2)c(OC)cc1N1CCOCC1,1.54
3,C=CC(=O)Nc1cc(Nc2ncc3[nH]c(=O)n(-c4ccc(I)cc4)c3n2)c(OC)cc1N1CCN(C)CC1,39.3
4,C=CC(=O)Nc1cc(Nc2ncc3ncn(-c4ccc(Br)cc4)c3n2)c(OC)cc1N(C)CCN(C)C,1.46
5,C=CC(=O)Nc1cc(Nc2ncc3ncn(-c4ccccc4)c3n2)c(OC)cc1N(C)CCN(C)C,8.08
6,C=CC(=O)Nc1cc(Nc2ncc3ncn(-c4ccccc4Cl)c3n2)c(OC)cc1N(C)CCN(C)C,11.3
7,C=CC(=O)Nc1cc(Nc2ncc3ncn(-c4ccc(C)cc4)c3n2)c(OC)cc1N(C)CCN(C)C,9.23
8,C=CC(=O)Nc1cc(Nc2ncc3[nH]c(=O)n(-c4ccc(I)cc4)c3n2)c(OC)cc1N1CCOCC1,19.6
9,C=CC(=O)Nc1cc(Nc2ncc3ncn(-c4ccccc4Br)c3n2)c(OC)cc1N(C)CCN(C)C,16.2
10,C=CC(=O)Nc1cc(Nc2ncc3[nH]c(=O)n(-c4ccc(C(C)C)cc4)c3n2)c(OC)cc1N1CCN(C)CC1,14.3
11,C=CC(=O)Nc1cc(Nc2ncc3ncn(-c4ccc(OC)cc4)c3n2)c(OC)cc1N(C)CCN(C)C,1.74
12,C=CC(=O)Nc1cc(Nc2ncc3ncn(-c4ccc(F)c(Cl)c4)c3n2)c(OC)cc1N(C)CCN(C)C,1.61
13,C=CC(=O)Nc1cc(Nc2ncc3ncn(C4CCCC4)c3n2)c(OC)cc1N(C)CCN(C)C,20.9
14,C=CC(=O)Nc1cc(Nc2ncc3ncn(-c4ccccc4F)c3n2)c(OC)cc1N(C)CCN(C)C,9.75
15,C=CC(=O)Nc1cc(Nc2nccc(-c3cn(C)c4ccccc34)n2)c(OC)cc1N(C)CCN(C)C [OSIMERTINIB],0.65

# System: A549
# Assay: Cytotoxicity against human A549 cells expressing wild-type EGFR/K-ras mutant after 72 hrs by MTT assay
# Type: cell-based
# Conditions: A549, 72 h
# Procedure, shortened: as §1
row,Structure (SMILES),IC50 [µM]
1,C=CC(=O)Nc1cc(Nc2ncc3ncn(-c4ccc(C(C)C)cc4)c3n2)c(OC)cc1N1CCN(C)CC1,9.25
2,C=CC(=O)Nc1cc(Nc2ncc3[nH]c(=O)n(-c4ccc(C(C)C)cc4)c3n2)c(OC)cc1N1CCOCC1,1.17
3,C=CC(=O)Nc1cc(Nc2ncc3[nH]c(=O)n(-c4ccc(I)cc4)c3n2)c(OC)cc1N1CCN(C)CC1,0.49
4,C=CC(=O)Nc1cc(Nc2ncc3ncn(-c4ccc(Br)cc4)c3n2)c(OC)cc1N(C)CCN(C)C,1.15
5,C=CC(=O)Nc1cc(Nc2ncc3ncn(-c4ccccc4)c3n2)c(OC)cc1N(C)CCN(C)C,0.58
6,C=CC(=O)Nc1cc(Nc2ncc3ncn(-c4ccccc4Cl)c3n2)c(OC)cc1N(C)CCN(C)C,12.6
7,C=CC(=O)Nc1cc(Nc2ncc3ncn(-c4ccc(C)cc4)c3n2)c(OC)cc1N(C)CCN(C)C,0.36
8,C=CC(=O)Nc1cc(Nc2ncc3[nH]c(=O)n(-c4ccc(I)cc4)c3n2)c(OC)cc1N1CCOCC1,18.5
9,C=CC(=O)Nc1cc(Nc2ncc3ncn(-c4ccccc4Br)c3n2)c(OC)cc1N(C)CCN(C)C,2.09
10,C=CC(=O)Nc1cc(Nc2ncc3[nH]c(=O)n(-c4ccc(C(C)C)cc4)c3n2)c(OC)cc1N1CCN(C)CC1,2.05
11,C=CC(=O)Nc1cc(Nc2ncc3ncn(-c4ccc(OC)cc4)c3n2)c(OC)cc1N(C)CCN(C)C,3.33
12,C=CC(=O)Nc1cc(Nc2ncc3ncn(-c4ccc(F)c(Cl)c4)c3n2)c(OC)cc1N(C)CCN(C)C,5.19
13,C=CC(=O)Nc1cc(Nc2ncc3ncn(C4CCCC4)c3n2)c(OC)cc1N(C)CCN(C)C,2.9
14,C=CC(=O)Nc1cc(Nc2ncc3ncn(-c4ccccc4F)c3n2)c(OC)cc1N(C)CCN(C)C,5.82
15,C=CC(=O)Nc1cc(Nc2nccc(-c3cn(C)c4ccccc34)n2)c(OC)cc1N(C)CCN(C)C [OSIMERTINIB],0.87

# Species: Homo sapiens
# Assay: Selectivity ratio of IC50 for human A549 cells expressing wild-type EGFR/K-Ras mutant to IC50 for human NCI-H1975 cells expressing EGFR L858R/T790M double mutant
# Conditions: not given
row,Ratio IC50,Structure (SMILES)
1,< 1,C=CC(=O)Nc1cc(Nc2ncc3[nH]c(=O)n(-c4ccc(C(C)C)cc4)c3n2)c(OC)cc1N1CCOCC1
2,< 1,C=CC(=O)Nc1cc(Nc2ncc3[nH]c(=O)n(-c4ccc(I)cc4)c3n2)c(OC)cc1N1CCN(C)CC1
3,58,C=CC(=O)Nc1cc(Nc2ncc3ncn(-c4ccccc4)c3n2)c(OC)cc1N(C)CCN(C)C
4,7,C=CC(=O)Nc1cc(Nc2ncc3ncn(-c4ccccc4Cl)c3n2)c(OC)cc1N(C)CCN(C)C
5,3,C=CC(=O)Nc1cc(Nc2ncc3ncn(-c4ccc(C)cc4)c3n2)c(OC)cc1N(C)CCN(C)C
6,9,C=CC(=O)Nc1cc(Nc2ncc3ncn(C4CCCC4)c3n2)c(OC)cc1N(C)CCN(C)C
7,< 1,C=CC(=O)Nc1cc(Nc2ncc3ncn(-c4ccccc4F)c3n2)c(OC)cc1N(C)CCN(C)C

# More lines, now with the values behind:
row,Structure (SMILES),Ratio IC50
1,C=CC(=O)Nc1cc(Nc2ncc3ncn(-c4ccc(C(C)C)cc4)c3n2)c(OC)cc1N1CCN(C)CC1,5
2,C=CC(=O)Nc1cc(Nc2ncc3ncn(-c4ccc(Br)cc4)c3n2)c(OC)cc1N(C)CCN(C)C,8
3,C=CC(=O)Nc1cc(Nc2ncc3[nH]c(=O)n(-c4ccc(I)cc4)c3n2)c(OC)cc1N1CCOCC1,4
4,C=CC(=O)Nc1cc(Nc2ncc3ncn(-c4ccccc4Br)c3n2)c(OC)cc1N(C)CCN(C)C,1
5,C=CC(=O)Nc1cc(Nc2ncc3[nH]c(=O)n(-c4ccc(C(C)C)cc4)c3n2)c(OC)cc1N1CCN(C)CC1,1
6,C=CC(=O)Nc1cc(Nc2ncc3ncn(-c4ccc(OC)cc4)c3n2)c(OC)cc1N(C)CCN(C)C,42
7,C=CC(=O)Nc1cc(Nc2ncc3ncn(-c4ccc(F)c(Cl)c4)c3n2)c(OC)cc1N(C)CCN(C)C,35

# System: NCI-H1975
# Assay: Cytotoxicity against human NCI-H1975 cells expressing EGFR L858R/T790M double mutant after 72 hrs by MTT assay
# Type: functional, cell-based
# Conditions: NCI-H1975, 72 h
# Procedure, shortened: as §1
row,Structure (SMILES),IC50 [µM]
1,C=CC(=O)Nc1cc(Nc2ncc3ncn(-c4ccc(C(C)C)cc4)c3n2)c(OC)cc1N1CCN(C)CC1,1.93
2,C=CC(=O)Nc1cc(Nc2ncc3[nH]c(=O)n(-c4ccc(C(C)C)cc4)c3n2)c(OC)cc1N1CCOCC1,4.04
3,C=CC(=O)Nc1cc(Nc2ncc3[nH]c(=O)n(-c4ccc(I)cc4)c3n2)c(OC)cc1N1CCN(C)CC1,10.4
4,C=CC(=O)Nc1cc(Nc2ncc3ncn(-c4ccc(Br)cc4)c3n2)c(OC)cc1N(C)CCN(C)C,0.14
5,C=CC(=O)Nc1cc(Nc2ncc3ncn(-c4ccccc4)c3n2)c(OC)cc1N(C)CCN(C)C,0.11
6,C=CC(=O)Nc1cc(Nc2ncc3ncn(-c4ccccc4Cl)c3n2)c(OC)cc1N(C)CCN(C)C,1.71
7,C=CC(=O)Nc1cc(Nc2ncc3ncn(-c4ccc(C)cc4)c3n2)c(OC)cc1N(C)CCN(C)C,0.14
8,C=CC(=O)Nc1cc(Nc2ncc3[nH]c(=O)n(-c4ccc(I)cc4)c3n2)c(OC)cc1N1CCOCC1,4.31
9,C=CC(=O)Nc1cc(Nc2ncc3ncn(-c4ccccc4Br)c3n2)c(OC)cc1N(C)CCN(C)C,1.8
10,C=CC(=O)Nc1cc(Nc2ncc3[nH]c(=O)n(-c4ccc(C(C)C)cc4)c3n2)c(OC)cc1N1CCN(C)CC1,2.14
11,C=CC(=O)Nc1cc(Nc2ncc3ncn(-c4ccc(OC)cc4)c3n2)c(OC)cc1N(C)CCN(C)C,0.16
12,C=CC(=O)Nc1cc(Nc2ncc3ncn(-c4ccc(F)c(Cl)c4)c3n2)c(OC)cc1N(C)CCN(C)C,0.1
13,C=CC(=O)Nc1cc(Nc2ncc3ncn(C4CCCC4)c3n2)c(OC)cc1N(C)CCN(C)C,0.33
14,C=CC(=O)Nc1cc(Nc2ncc3ncn(-c4ccccc4F)c3n2)c(OC)cc1N(C)CCN(C)C,6.72
